Source: ChEMBL document CHEMBL1921750 (J Med Chem, 2011)
Calls of active or inactive are those of the source. The rule behind the calls is not given here.

Experiments:
Cannabinoid receptor 2 = Cannabinoid receptor 2 (Homo sapiens, UniProt P34972); experiment: Displacement of [3H]CP55940 from human CB2 receptor expressed in human HEK293 cells; assay type: cell-based
Method in brief: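 Membranes from HEK-293 cells stably expressing human CB1 or CB2. Compounds displacing >50% at 10 μM got curves at 1–1000 nM. Ki from IC50 via Cheng–Prusoff. Three experiments in duplicate. SI = Ki CB2/Ki CB1.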

Cannabinoid receptor 1 [1] = target: T1, Cannabinoid receptor 1 (Homo sapiens, UniProt P21554); experiment: Displacement of [3H]CP55940 from human CB1 receptor expressed in human HEK293 cells; assay type: cell-based
T1 sequence (P21554 whole entry): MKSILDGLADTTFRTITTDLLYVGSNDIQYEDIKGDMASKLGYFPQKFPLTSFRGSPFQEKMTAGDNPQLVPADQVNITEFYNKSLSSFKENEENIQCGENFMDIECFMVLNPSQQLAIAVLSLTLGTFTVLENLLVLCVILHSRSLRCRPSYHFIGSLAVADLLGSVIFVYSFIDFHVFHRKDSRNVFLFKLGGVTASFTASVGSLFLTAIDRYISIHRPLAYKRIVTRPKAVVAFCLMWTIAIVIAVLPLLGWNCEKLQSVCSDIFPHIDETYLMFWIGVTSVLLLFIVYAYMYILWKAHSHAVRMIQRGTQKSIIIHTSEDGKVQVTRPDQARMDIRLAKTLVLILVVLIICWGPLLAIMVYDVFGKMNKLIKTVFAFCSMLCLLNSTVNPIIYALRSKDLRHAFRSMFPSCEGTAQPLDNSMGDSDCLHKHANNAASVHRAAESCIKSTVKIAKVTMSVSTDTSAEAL

[2] = target: Cannabinoid receptor 1 (Mus musculus) (UniProt P47746); experiment: Agonist activity at MF1 mouse brain CB1 receptor assessed as induction of [35S]GTPgammaS binding after 60 mins by liquid scintillation counting relative to cannabinoid receptor agonist CP55940; assay type: functional, tissue-based
Chain of Cannabinoid receptor 1 (Mus musculus) (P47746 whole entry): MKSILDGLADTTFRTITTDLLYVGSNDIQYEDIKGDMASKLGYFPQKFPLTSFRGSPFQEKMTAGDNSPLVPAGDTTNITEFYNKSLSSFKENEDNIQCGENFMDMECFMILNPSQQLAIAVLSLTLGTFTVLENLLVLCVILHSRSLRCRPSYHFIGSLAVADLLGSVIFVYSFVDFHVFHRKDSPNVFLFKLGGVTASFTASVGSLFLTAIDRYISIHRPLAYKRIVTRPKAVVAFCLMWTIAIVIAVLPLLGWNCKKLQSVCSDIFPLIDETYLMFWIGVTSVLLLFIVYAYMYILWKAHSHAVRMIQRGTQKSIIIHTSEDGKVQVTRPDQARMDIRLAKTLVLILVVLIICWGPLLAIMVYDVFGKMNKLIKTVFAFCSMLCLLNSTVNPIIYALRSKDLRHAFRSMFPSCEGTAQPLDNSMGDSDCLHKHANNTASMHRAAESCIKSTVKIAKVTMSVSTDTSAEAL
Method in brief: (§1)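 [35S]GTPγS binding in buffer of 50 mM Tris-HCl, 50 mM Tris-base, 5 mM MgCl2, 1 mM EDTA, 100 mM NaCl, 1 mM DTT, 0.1% BSA with 0.1 nM [35S]GTPγS and 30 μM GDP. Mouse whole brain membranes (5 μg/well) were preincubated 30 min at 30 °C with adenosine deaminase. CHO-hCB1 membranes were used at 50 μg/well. Test range 1 nM–10 μM. Incubation 60 min at 30 °C, filtration, scintillation counting. Nonspecific binding taken with 30 μM GTPγS. Net stimulation = agonist minus basal. EC50/Emax by sigmoid nonlinear regression.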

Cannabinoid receptor 1 [3] = target: Cannabinoid receptor 1 (Mus musculus, UniProt P47746); experiment: Agonist activity at MF1 mouse brain CB1 receptor assessed as induction of [35S]GTPgammaS binding after 60 mins by liquid scintillation counting; assay type: functional, tissue-based; method in brief: as §1
Chain of Cannabinoid receptor 1 (Mus musculus, UniProt P47746) (P47746 whole entry): as above

Plasma [4] = experiment: Metabolic stability of the compound in human plasma assessed as plasma esterase-mediated compound hydrolysis at 100 uM from 15 to 120 mins by reverse-phase LC-MS analysis; assay type: ADME, cell-free
Method in brief: (§2)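 Citrated human plasma, or water as control, spiked to final 1 × 10⁻⁴ or 2 × 10⁻⁴ M. Incubated at 37 °C for 0, 15, 30, 60, 120 min, stopped with acetonitrile, centrifuged. Supernatant run by reverse-phase LC (C8, methanol/water 92/8) with UV 254 nm and positive-ion MS. Triplicates. AUC(0–120 min) compared by Student's t test.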

Homo sapiens = organism: Homo sapiens; experiment: Selectivity index, ratio of Ki for human CB2 receptor to Ki for human CB1 receptor
Method in brief: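 Membranes from HEK-293 cells stably expressing human CB1 or CB2. […] Preliminary screen at 5, 10, 25 μM. Compounds displacing >50% at 10 μM got curves at 1–1000 nM. Ki from IC50 via Cheng–Prusoff. Three experiments in duplicate. SI = Ki CB2/Ki CB1.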

[5] = Chemical stability of the compound in biological buffer at 2.1 mM at 30 degC after 90 mins by LC-MS/MS analysis; assay type: physicochemical; conditions: 1.5 h, 2100 µM
Method in brief: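 DMSO solution (2.1 mM stock) diluted in GTPγS binding buffer and incubated 90 min at 30 °C. Samples taken at 60 and 90 min and analysed by LC–ESI triple-quadrupole MS (positive mode, C18, acetonitrile/0.1% formic acid gradient) for hydrolysis products.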

Cannabinoid receptor 1 [6] = target: T1, Cannabinoid receptor 1; experiment: Agonist activity at human CB1 receptor expressed in CHO cells assessed as induction of [35S]GTPgammaS binding after 60 mins by liquid scintillation counting; assay type: functional, cell-based; method in brief: as §1
[7] = target: Cannabinoid receptor 1 (Mus musculus) (UniProt P47746); experiment: Antagonist activity at MF1 mouse brain CB1 receptor assessed as inhibition of CP55940-induced [35S]GTPgammaS binding at 100 nM after 60 mins by liquid scintillation counting; assay type: functional
Method in brief: (§3)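 Same [35S]GTPγS assay on mouse whole brain membranes (5 μg/well, adenosine deaminase-preincubated). 0.1 nM [35S]GTPγS, 30 μM GDP. Single concentration of test compound, 1 μM or 100 nM, against a log concentration-response curve of CP-55940. Incubation 60 min at 30 °C. Read by filtration and liquid scintillation counting.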

CYP3A4 = experiment: Metabolic stability assessed as compound remaining at 1 uM after 1 hr by LC-MS analysis in presence of human CYP3A4 and NADPH; assay type: ADME; conditions: human CYP3A4 enzyme, read-out: Stability
Method in brief: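 Recombinant human CYP3A4 at 20 pmol/mL (0.1–0.2 mg/mL protein). Substrate final 1 μM, 0.25% organic solvent. Run with NADPH regenerating system or phosphate buffer instead. Incubated 1 h at 37 °C, stopped with acetonitrile. Percent remaining by MS.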

Cannabinoid receptor 1 [8] = target: T1, Cannabinoid receptor 1; experiment: Antagonist activity at human CB1 receptor expressed in CHO cells assessed as inhibition of CP55940-induced [35S]GTPgammaS binding after 60 mins by liquid scintillation counting; assay type: functional, cell-based
Plasma [9] = experiment: Metabolic stability of the compound in human plasma assessed as plasma esterase-mediated compound hydrolysis at 200 uM from 15 to 120 mins by reverse-phase LC-MS analysis; assay type: ADME, cell-free; method in brief: as §2
[10] = target: Cannabinoid receptor 1 (Mus musculus) (UniProt P47746); experiment: Antagonist activity at MF1 mouse brain CB1 receptor assessed as inhibition of CP55940-induced [35S]GTPgammaS binding at 1 uM after 60 mins by liquid scintillation counting; assay type: functional; method in brief: as §3

Chain of Cannabinoid receptor 2 (P34972 whole entry): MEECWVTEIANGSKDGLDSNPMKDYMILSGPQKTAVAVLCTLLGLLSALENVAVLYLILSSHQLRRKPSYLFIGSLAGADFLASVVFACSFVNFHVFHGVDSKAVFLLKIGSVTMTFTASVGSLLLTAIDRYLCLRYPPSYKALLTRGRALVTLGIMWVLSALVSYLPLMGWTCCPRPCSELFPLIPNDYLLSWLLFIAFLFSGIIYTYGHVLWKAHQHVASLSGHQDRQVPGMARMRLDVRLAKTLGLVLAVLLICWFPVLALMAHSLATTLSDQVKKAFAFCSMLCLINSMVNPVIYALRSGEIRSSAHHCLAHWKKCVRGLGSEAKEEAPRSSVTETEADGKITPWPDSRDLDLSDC

Row | Structure (SMILES) | Ki (Cannabinoid receptor 2) [nM] | Ki (Cannabinoid receptor 1 [1]) [nM] | other results
1 | CCCCCCc1ccc(O)cc1OCCCCCCCCCCC(=O)OCC(O)CO (stereo not given) | 4820 | > 10000 | 
2 | CCCCCCC(C)(C)c1cc(O)cc(OCCCCCCOC(CO)CO)c1 | 190 |  | 
3 | CCCCCCC(C)(C)c1cc(O)cc(OCCCCCCCCCCC(=O)OCC(O)CO)c1 (stereo not given) | 310 | > 10000 | 
4 | CCCCCc1cc(O)cc(OCCCCCCCCCCOC(CO)CO)c1 | > 10000 | > 10000 | 
5 | CCCCCCC(C)(C)c1cc(O)cc(OCCCCCCCCOC(CO)CO)c1 | 110 | 270 | 
6 | CCCCCCC(C)(C)c1ccc([C@@H]2C[C@H](O)CC[C@H]2CCCO)c(O)c1 [CP-55940] |  |  | Emax [2]: 104%; EC50 (Cannabinoid receptor 1 [3]): 42 nM
7 | CCCCCCC(C)(C)c1cc(O)cc(OCCCCCCCCCCC(=O)OC(CO)CO)c1 | 790 | 10 | Emax [2]: 14.7%; Stability (Plasma [4]): Stable; Ratio Ki (Homo sapiens): 88; Stability [5]: Stable; Activity (Cannabinoid receptor 1 [6]): inactive; EC50 (Cannabinoid receptor 1 [3]): 6.3 nM; Activity [7]: inactive; remaining at 1 h, 1 µM (CYP3A4): 24%; Activity (Cannabinoid receptor 1 [8]): inactive; Stability (Plasma [9]): Stable
8 | CCCCCCc1ccc(O)cc1OCCCCCCCC(=O)OC(CO)CO | 1800 | 800 | 
9 | CCCCCc1cc(O)cc(OCCCCCCOC(CO)CO)c1 | 910 | 430 | 
10 | CCCCCc1cc(O)cc(OCCCCCCCCOC(CO)CO)c1 | 1160 | 1860 | 
11 | CCCCCCc1ccc(OCCCCCCCC(=O)OC(CO)CO)cc1O | 7870 | > 10000 | 
12 | CCCCCc1cc(O)cc(OCCCCCCCCCCCCOC(CO)CO)c1 | > 10000 | 3780 | 
13 | CCCCCCC(C)(C)c1cc(O)cc(OCCCCCCCCCCCCOC(CO)CO)c1 | 1670 | 1040 | 
14 | CCCCCCc1ccc(O)cc1OCCCCCCCCCCC(=O)OC(CO)CO | 1800 | 60 | Emax [2]: 11.4%; Activity [10]: inactive; Ratio Ki (Homo sapiens): 32; Activity (Cannabinoid receptor 1 [6]): inactive; EC50 (Cannabinoid receptor 1 [3]): 78.4 nM; Activity (Cannabinoid receptor 1 [8]): inactive
15 | CCCCCCc1ccc(OCCCCCCOC(CO)CO)cc1O | 1130 | > 10000 | 
16 | CCCCC/C=C\C/C=C\C/C=C\C/C=C\CCCCOC(CO)CO | > 3000 | 20 | 
17 | CCCCCCc1ccc(OCCCCCCCCCCC(=O)OC(CO)CO)cc1O | 7870 | > 10000 | 
18 | CCCCCCC(C)(C)c1cc(O)cc(OCCCCCCCCCCOC(CO)CO)c1 | 380 | 2940 | 
19 | CCCCCc1cc(O)cc(OCCCCCCCCCCC(=O)OC(CO)CO)c1 | 870 | 5600 | 
20 | CCCCCCC(C)(C)c1cc(O)cc(OCCCCCCCCCCCC(=O)OC(CO)CO)c1 | 800 | 2710 | 
21 | CCCCCc1cc(O)cc(OCCCCCCCC(=O)OC(CO)CO)c1 | 7870 | 5600 | 
22 | CCCCCc1cc(O)cc(OCCCCCCCCCCC(=O)OCC(O)CO)c1 (stereo not given) | 7910 | > 10000 | 
23 | CCCCCCC(C)(C)c1cc(O)cc(OCCCCCCCC(=O)OC(CO)CO)c1 | 790 | 1120 | 
24 | CCCCCCc1ccc(OCCCCCCCCCCC(=O)OCC(O)CO)cc1O (stereo not given) | 10400 | > 10000 | 
25 | CCCCCCc1ccc(OCCCCCCCCCCOC(CO)CO)cc1O | 2390 | > 10000 | 
